Source: PubChem
IMP-1 inh: IMP-1 metallo-beta-lactamase inhibitors, primary screen, biochemical, epi-absorbance readout, Pseudomonas aeruginosa enzyme; inhibition, % at 5.6 µM; 0.45% of 290,000 active; metallo-beta-lactamase IMP-1 (Pseudomonas aeruginosa); purified IMP-1, nitrocefin hydrolysis, epi-absorbance fluorescence;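 active means inhibition above the mean plus 3 SD of all compounds in the same screening run, cut at about 4.5% in these data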
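assay system = purified recombinant IMP-1 metallo-beta-lactamase enzyme | schedule = 15 min preincubation plus 25 min reaction at 25 °C | signal = Epi-absorbance fluorescence, 480 nm excitation, 530 nm emission | read-out basis = percent inhibition from optical density relative to buffer-blank wells | controls = IMP-1 with DMSO as 0%, enzyme-free DMSO as 100%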
VIM-2 inhibitor: VIM-2 metallo-beta-lactamase inhibitors, primary screen, biochemical, epi-absorbance readout, Pseudomonas aeruginosa enzyme. purified VIM-2, nitrocefin hydrolysis, epi-absorbance fluorescence. inhibition, % at 5.6 µM. 0.89% of 290,000 active. AID 1527, 2009;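 active means inhibition above the mean of all tested compounds plus 3 SD, cutoff set per screening run, cut at about 7.5% in these data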;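 further: red hydrolysis product quenches plate fluorescence so inhibitors raise well fluorescence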
Mot1-301 SUMO: yeast Mot1-301 growth rescue at high temperature, primary screen, SUMOylation pathway inhibitor project, S. cerevisiae, ATP luminescence, 38.5C | S. cerevisiae Mot1-301 growth rescue; percent above DMSO median, 100 means doubled | growth rescue, % at 18.8 µM | 1% of 320,000 active | AID 2716, 2010;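 active means every valid replicate shows activation above 250% relative to neutral control wells; inactive means the rest, any valid replicate at or below 250%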
NLRP3 yeast inh: NALP3 inflammasome inhibitors in reconstituted yeast, primary screen, luminescence, uHTS. Yeast reconstituted NLRP3/ASC/caspase-1, beta-gal luminescence, 24 h. inhibition, % at 10 µM. 0.39% of 330,000 active;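 active means inhibition of 50% or more; inactive means inhibition below 50%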
NALP1 yeast inh: NALP1 inflammasome inhibitors in reconstituted yeast, colorimetric, S. cerevisiae, triplicate retest | 0.61% of 280,000 active | S. cerevisiae NALP1/ASC/caspase-1 growth, X-gal OD620, 72 h | inhibition, % at 10 µM; in the data active means inhibition mostly above about 24%, no sharp cut-off; inactive means mostly below about 32%
PolyA inhibitor: polyadenylation inhibitors in yeast reporter cells, primary screen, luminescence, S. cerevisiae; S. cerevisiae SKY197-pL101 polyadenylation reporter, beta-gal luminescence; efflux-impaired pdr1/pdr3 knockout yeast; score 100 = 6 SD above DMSO; activity score, % at 12 µM; 0.02% of 300,000 active; AID 1875, 2009;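 active means lowest replicate activity score at least 50, where 100 means six control SD above control mean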;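 further: yeast exposed to compound for 9 h at 30 °C; higher score means more reporter readthrough which indicates perturbed polyadenylation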
Each line names hits and unclear results; the compound was inactive in the other large screens. In the library only some 2.9% were active in any assay of this set; here they are far more common.

CC(C)(C)c1ccc(C(=O)CC(Sc2ccc(Cl)cc2)C(=O)O)cc1 (stereo not drawn)	Mot1-301 SUMO 533
O=C(NCC1CCCO1)c1cccc(S(=O)(=O)Nc2ccc(SC(F)F)cc2)c1 (stereo not drawn)	none (no result: IMP-1 inh, VIM-2 inhibitor, NALP1 yeast inh, PolyA inhibitor)
CCOc1ccc(-c2c(C(=O)N/N=C/c3cccc(Br)c3)nnn2-c2nonc2N)cc1	NALP1 yeast inh 37
CC(C)(C)C(=O)Nc1nnc(SCC(=O)NCc2ccco2)s1	VIM-2 inhibitor 8.6
CCOC(=O)C1CCCN(C2CC(=O)N(c3cccc(C(F)(F)F)c3)C2=O)C1 (stereo not drawn)	NALP1 yeast inh 59
COC(=O)Nc1ccc(S(=O)(=O)N2CCC(C(=O)N3CCCC(C)C3)CC2)cc1 (stereo not drawn)	NALP1 yeast inh 38
Cc1ccc(N(CCC#N)C(=O)COC(=O)C2CCN(S(=O)(=O)c3ccc(C)c(C)c3)CC2)cc1	none (no result: IMP-1 inh, VIM-2 inhibitor, NALP1 yeast inh)
COc1ccc(S(=O)(=O)N2CCCCCC2)cc1C(=O)N1CCN(c2ccccc2O)CC1	none (no result: IMP-1 inh, VIM-2 inhibitor, NALP1 yeast inh)
O=C(CCNC(=O)C1CCN(S(=O)(=O)c2ccc(F)cc2)CC1)NCc1ccccc1Cl	none
CC(=O)c1ccc2c(c1)C1C=CCC1C(c1ccc(S(=O)(=O)N3CCOCC3)cc1)N2 (stereo not drawn)	none (no result: NLRP3 yeast inh, PolyA inhibitor)
O=C(CSc1nc(O)c(Cc2ccccc2)c(=O)n1-c1ccccc1)N1CCOCC1	NALP1 yeast inh 40.3
COc1ccc(CNC(=O)Cn2c(=O)oc3ccccc32)cc1OC	NALP1 yeast inh 43.1 (no result: PolyA inhibitor)
Cc1ccc2c(CC(=O)Nc3ccc(F)c(S(=O)(=O)N4CCOCC4)c3)coc2c1	none (no result: IMP-1 inh, VIM-2 inhibitor, NALP1 yeast inh, PolyA inhibitor)
CCOC(=O)Cc1csc(NC(=O)CSc2nc(=O)[nH]c3c2CCC3)n1	none (no result: IMP-1 inh, VIM-2 inhibitor, NALP1 yeast inh)
CN(C)c1ccc(C(=O)N/N=C/c2ccccn2)cc1	none
CC(C)OP(=O)(OC(C)C)C(Nc1ccccc1)c1cccc2c1OCO2 (stereo not drawn)	Mot1-301 SUMO 278.7
COc1cc(NC(=O)c2ccco2)c(C(=O)O)cc1OC	none
CCN(CC)CCCNC(=O)c1[nH]c2ccccc2c1Sc1ccc(Cl)cc1	none
COc1ccc(C(=O)NCc2ccc3c(c2)CCO3)cc1	none
COc1ccc(-c2n[nH]c(=S)n2Cc2ccccc2)cc1OC	VIM-2 inhibitor 7.8
CCN(CC)CC(=O)n1c2c(c3ccccc31)CCCC2	VIM-2 inhibitor 12 (no result: Mot1-301 SUMO)
O=C(Nc1cc([N+](=O)[O-])ccc1O)c1cccc([N+](=O)[O-])c1	none
COC(=O)c1cc(OC)c(OC)cc1NC(=O)c1ccco1	VIM-2 inhibitor 8.9
O=C(CN(C1CCCCC1)S(=O)(=O)c1ccc(F)cc1)NCCCO	none
COc1ccc(-c2cn3c(n2)CCC3)cc1	none
N=c1c(C(=O)NC2CCCCC2)cc2c(=O)n3ccccc3nc2n1Cc1cccnc1	VIM-2 inhibitor 8.2
O=C(C1CC=CCC1)N1CCN(S(=O)(=O)c2ccc(F)cc2)CC1 (stereo not drawn)	none (no result: IMP-1 inh, VIM-2 inhibitor, Mot1-301 SUMO, NALP1 yeast inh, PolyA inhibitor)
C=CCNc1nc(Nc2cc(Cl)ccc2OC)nc(OC)n1	NALP1 yeast inh 25
Nc1nnc(Cc2cccc(Br)c2)s1	none
NS(=O)(=O)c1ccc(-c2ccc(/C=N/NC(=O)c3ccc([N+](=O)[O-])cc3)o2)cc1	Mot1-301 SUMO 311
O=C(c1ccco1)N1N=C(c2ccc3nccnc3c2)CC1c1ccccc1 (stereo not drawn)	Mot1-301 SUMO 541
Cc1n[nH]c(=S)n1-c1ccccc1	VIM-2 inhibitor 10
O=C(Cn1c(=O)oc2ccccc21)NCCc1ccccc1Cl	NALP1 yeast inh 42.3
CCc1c(C2(O)CCCCC2)[nH]c2cc(C(F)(F)F)ccc12	Mot1-301 SUMO 325
CCC(OC(=O)c1ccco1)C(=O)NC1CCCC1 (stereo not drawn)	none
Cc1noc(C)c1NC(=O)Nc1ccc2c(c1)C(=O)N([C@H](C)CO)C[C@H](C)[C@@H](CN(C)S(=O)(=O)c1cccs1)O2	none (no result: IMP-1 inh, VIM-2 inhibitor, NALP1 yeast inh, PolyA inhibitor)
CC(=O)NC/C(C)=N\Nc1ccc([N+](=O)[O-])cc1	Mot1-301 SUMO 279
